Our source for the MIC values is ChEMBL document CHEMBL1781879, “Synthesis and biological characterization of arylomycin B antibiotics” (2011).

One assay deals with Pseudomonas aeruginosa. Nature of the assay: Antibacterial activity against 1 x 10^7 CFU/mL Pseudomonas aeruginosa PAO1 PAS2008 harboring LepB P84L mutant in cation-adjusted Mueller Hinton 2 broth after 24 hrs by CLSI broth microdilution method. It is filed as functional. The note with it: PAO1 PAS2008, 24 h. Put shortly:
(§1)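 CLSI broth microdilution in cation-adjusted Mueller Hinton II broth. Inoculum made by suspending organisms grown on solid media in the same broth and diluting to 1×10^7 CFU/ml; 5 μl added to 100 μl medium containing graded compound concentrations. MIC is the lowest concentration preventing visible growth, from at least three independent experiments.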

The nature of assay [1]: Antibacterial activity against 1 x 10^7 CFU/mL Staphylococcus aureus NCTC 8325 PAS8001 harboring SpsB P29S mutant in cation-adjusted Mueller Hinton 2 broth after 24 hrs by CLSI broth microdilution method. It is filed as functional, Staphylococcus aureus subsp. aureus NCTC 8325. Conditions: PAS8001, 24 h. Put shortly: as §1
For orientation: Broth dilution looks for growth in wells or tubes with falling amounts of substance.

The next assay has as its system Streptococcus agalactiae. Nature of the assay: Antibacterial activity against 1 x 10^7 CFU/mL Streptococcus agalactiae COH1 after 24 hrs by CLSI broth microdilution method. Format: functional. The note with it: COH1, 24 h. Put shortly:
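Streptococcus agalactiae tested by CLSI broth microdilution in both cation-adjusted Mueller Hinton II and Todd Hewitt broth. Inoculum was a suspension from solid media at 1×10^7 cfu/ml, with 5 μl added to 100 μl medium containing compound. MIC was the lowest concentration inhibiting visible growth, from at least three independent experiments.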

Another assay deals with Lactococcus lactis. Nature of the assay: Antibacterial activity against 1 x 10^7 CFU/mL Lactococcus lactis ATCC 19257 in trypticase soy yeast broth after 24 hrs by CLSI broth microdilution method. Format: functional. The note with it: ATCC 19257, 24 h. In short, it runs like this: (§2)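 CLSI broth microdilution. Bacteria from solid media were suspended in the test broth at 1×10^7 cfu/ml, and 5 μl was added to 100 μl medium containing compound. Media were cation-adjusted Mueller Hinton II (R. opacus, S. epidermidis), Todd Hewitt (S. pyogenes, S. pneumoniae) and Trypticase Soy Yeast broth (L. lactis). MIC was the lowest concentration inhibiting visible growth, from at least three independent experiments.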

Another assay has as its system Streptococcus pneumoniae. Nature of the assay: Antibacterial activity against 1 x 10^7 CFU/mL Streptococcus pneumoniae R800 in Todd Hewitt broth after 24 hrs by CLSI broth microdilution method. It is filed as functional. The note with it: R800, 24 h. Put shortly: as §2
The test system of assay [2] is Staphylococcus epidermidis. Nature of the assay: Antibacterial activity against 1 x 10^7 CFU/mL wild-type Staphylococcus epidermidis RP62A in cation-adjusted Mueller Hinton 2 broth after 24 hrs by CLSI broth microdilution method. It is filed as functional. Put shortly:
as §2

Assay [3] relates to Corynebacterium glutamicum. Nature of the assay: Antibacterial activity against 1 x 10^7 CFU/mL Corynebacterium glutamicum ATCC 44475 in cation-adjusted Mueller Hinton 2 broth after 24 hrs by CLSI broth microdilution method. Format: functional. Conditions: ATCC 44475, 24 h. Put shortly:
as §1

A short description of assay [4]: Antibacterial activity against 1 x 10^7 CFU/mL Staphylococcus epidermidis RP62A PAS9002 harboring Sps1B-S31P mutant in cation-adjusted Mueller Hinton 2 broth after 24 hrs by CLSI broth microdilution method. It is filed as functional. Conditions: PAS9002, 24 h. Put shortly:
as §1

The next assay relates to Streptococcus pyogenes. Nature of the assay: Antibacterial activity against 1 x 10^7 CFU/mL Streptococcus pyogenes M1-5448 in Todd Hewitt broth after 24 hrs by CLSI broth microdilution method. It is filed as functional. Conditions: M1-5448, 24 h. Put shortly:
as §2

The nature of assay [5]: Antibacterial activity against 1 x 10^7 CFU/mL Escherichia coli MG1655 PAS0260 harboring LepB P84L mutant in cation-adjusted Mueller Hinton 2 broth after 24 hrs by CLSI broth microdilution method. Format: functional, Escherichia coli str. K-12 substr. MG1655. The note with it: PAS0260, 24 h. Put shortly:
as §1

For the next assay, the system named is Prescottella equi. Nature of the assay: Antibacterial activity against 1 x 10^7 CFU/mL Rhodococcus equi ATCC 6939 in cation-adjusted Mueller Hinton 2 broth after 24 hrs by CLSI broth microdilution method. It is filed as functional. The note with it: Rhodococcus (subgen. Prescottella) equi, ATCC 6939, 24 h. Put shortly:
as §1

Another assay relates to Rhodococcus opacus. Nature of the assay: Antibacterial activity against 1 x 10^7 CFU/mL Rhodococcus opacus DSM 1069 in cation-adjusted Mueller Hinton 2 broth after 24 hrs by CLSI broth microdilution method. It is filed as functional. The note with it: DSM 1069, 24 h. In short, it runs like this: as §2
Another assay has as its system Brevibacillus brevis. Nature of the assay: Antibacterial activity against 1 x 10^6 CFU/mL Brevibacillus brevis ATCC 8246 in cation-adjusted Mueller Hinton 2 broth after 24 hrs by CLSI broth microdilution method. It is filed as functional. The note with it: ATCC 8246, 24 h. In short, it runs like this: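 Brevibacillus brevis: 10⁶ cfu inoculated into 1 ml cultures in cation-adjusted Mueller Hinton II broth with compound and 1% DMSO final. Parallel tubes used 0.8% nutrient broth with 0.5% NaCl or without NaCl. Cultures shaken at 28 °C for 24 h. MIC was the lowest concentration inhibiting visible growth.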

In brackets after ≈: the same amount, converted by molar mass.

In general, MIC refers to the least concentration at which growth counts as inhibited. Lower therefore signals greater potency. For the molecule `CCCCCCCCCCCCCCCC(=O)N(C)[C@H](CO)C(=O)N[C@H](C)C(=O)NCC(=O)N(C)[C@@H]1C(=O)N[C@@H](C)C(=O)N[C@H](C(=O)O)Cc2cc(c(O)c([N+](=O)[O-])c2)-c2cc1ccc2O`, the minimal inhibitory concentration (MIC) with Pseudomonas aeruginosa was 4 µg/mL (≈ 4.32 µM); in [1], 4 µg/mL (≈ 4.32 µM); against Streptococcus agalactiae it was 8 µg/mL (≈ 8.64 µM); in the assay with Lactococcus lactis, 32 µg/mL (≈ 34.6 µM); in the assay with Streptococcus pneumoniae it was 16 µg/mL (≈ 17.3 µM); in [2], 0.25 µg/mL (≈ 0.27 µM). Moreover, the MIC worked out at 2 µg/mL (≈ 2.16 µM) in [3]; 8 µg/mL (≈ 8.64 µM) in assay [4]; 4 µg/mL (≈ 4.32 µM) with Streptococcus pyogenes; 2 µg/mL (≈ 2.16 µM) in [5]; 32 µg/mL (≈ 34.6 µM) against Prescottella equi; 4 µg/mL (≈ 4.32 µM) with Rhodococcus opacus. Also, the MIC with Brevibacillus brevis was more than 64 µg/mL.
As to `CCCCCCCCCCCCCCCC(=O)N(C)[C@H](CO)C(=O)N[C@H](C)C(=O)NCC(=O)N(C)[C@@H]1C(=O)N[C@@H](C)C(=O)N[C@H](C(=O)O)Cc2cc(N)c(O)c(c2)-c2cc1ccc2O`, the MIC is 32 µg/mL (≈ 35.7 µM) against Pseudomonas aeruginosa; 64 µg/mL (≈ 71.4 µM) in [1]; 8 µg/mL (≈ 8.93 µM) in assay [2]; 16 µg/mL (≈ 17.9 µM) in [5]; more than 64 µg/mL with Brevibacillus brevis.
Regarding `CCCCCCCCCCCCCCCC(=O)N(C)[C@H](CO)C(=O)N[C@H](C)C(=O)NCC(=O)N(C)[C@@H]1C(=O)N[C@@H](C)C(=O)N[C@H](C(=O)O)Cc2ccc(O)c(c2)-c2cc1ccc2O` [ARYLOMYCIN C16], the minimal inhibitory concentration (MIC) against Pseudomonas aeruginosa is 4 µg/mL (≈ 4.54 µM); in assay [1], 4 µg/mL (≈ 4.54 µM); in the assay with Streptococcus agalactiae, more than 128 µg/mL; with Lactococcus lactis it was 16 µg/mL (≈ 18.2 µM); in the assay on Streptococcus pneumoniae, 8 µg/mL (≈ 9.08 µM); in assay [2], 0.25 µg/mL (≈ 0.284 µM). Moreover, the minimum inhibitory concentration (MIC) in [3] was found to be 2 µg/mL (≈ 2.27 µM); in [4] it was 8 µg/mL (≈ 9.08 µM); in the assay with Streptococcus pyogenes, 8 µg/mL (≈ 9.08 µM); in assay [5] it was 2 µg/mL (≈ 2.27 µM); against Prescottella equi it was 16 µg/mL (≈ 18.2 µM); in the assay on Rhodococcus opacus it was 1 µg/mL (≈ 1.13 µM). In the assay on Brevibacillus brevis, this molecule registered an MIC of more than 64 µg/mL.
